Experimental data as given in ChEMBL document CHEMBL4330143, “Maximizing ER-α Degradation Maximizes Activity in a Tamoxifen-Resistant Breast Cancer Model: Identification of GDC-0927” (ACS Med Chem Lett, 2019).
The source made the active and inactive calls. The rule behind the calls is not given here.

Key:
[1] = Oral bioavailability in rat at 10 mg/kg daily for 3 days measured on day 3 post last dose; type: ADME, organism-based; details: in vivo
[2] = target: T1, Glucocorticoid receptor (Homo sapiens) (UniProt P04150); experiment: Agonist activity at GR (unknown origin) by transcriptional reporter assay
T1 sequence (whole entry): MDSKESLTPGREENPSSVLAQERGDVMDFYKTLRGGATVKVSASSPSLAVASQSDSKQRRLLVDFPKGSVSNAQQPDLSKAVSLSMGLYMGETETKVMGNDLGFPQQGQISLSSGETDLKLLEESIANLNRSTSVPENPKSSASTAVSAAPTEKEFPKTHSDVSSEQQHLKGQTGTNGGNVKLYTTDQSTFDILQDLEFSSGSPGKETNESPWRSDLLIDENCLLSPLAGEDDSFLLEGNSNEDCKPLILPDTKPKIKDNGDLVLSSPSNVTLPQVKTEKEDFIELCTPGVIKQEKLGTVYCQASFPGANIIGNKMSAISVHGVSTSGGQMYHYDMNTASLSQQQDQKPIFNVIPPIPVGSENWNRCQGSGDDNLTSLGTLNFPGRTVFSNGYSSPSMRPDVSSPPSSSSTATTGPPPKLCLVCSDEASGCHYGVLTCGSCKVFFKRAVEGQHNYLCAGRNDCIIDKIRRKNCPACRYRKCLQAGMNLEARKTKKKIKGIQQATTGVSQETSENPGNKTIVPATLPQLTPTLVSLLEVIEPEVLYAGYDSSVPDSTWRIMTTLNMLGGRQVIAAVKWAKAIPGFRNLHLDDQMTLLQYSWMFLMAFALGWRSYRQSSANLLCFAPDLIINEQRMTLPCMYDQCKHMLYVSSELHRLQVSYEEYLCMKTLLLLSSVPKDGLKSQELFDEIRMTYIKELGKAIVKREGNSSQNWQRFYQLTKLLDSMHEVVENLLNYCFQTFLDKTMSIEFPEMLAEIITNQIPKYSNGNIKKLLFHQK

[3] = target: Voltage-gated inwardly rectifying potassium channel KCNH2 (Homo sapiens, UniProt Q12809); experiment: Inhibition of human ERG by patch clamp method
Chain of Voltage-gated inwardly rectifying potassium channel KCNH2 (Q12809 whole entry): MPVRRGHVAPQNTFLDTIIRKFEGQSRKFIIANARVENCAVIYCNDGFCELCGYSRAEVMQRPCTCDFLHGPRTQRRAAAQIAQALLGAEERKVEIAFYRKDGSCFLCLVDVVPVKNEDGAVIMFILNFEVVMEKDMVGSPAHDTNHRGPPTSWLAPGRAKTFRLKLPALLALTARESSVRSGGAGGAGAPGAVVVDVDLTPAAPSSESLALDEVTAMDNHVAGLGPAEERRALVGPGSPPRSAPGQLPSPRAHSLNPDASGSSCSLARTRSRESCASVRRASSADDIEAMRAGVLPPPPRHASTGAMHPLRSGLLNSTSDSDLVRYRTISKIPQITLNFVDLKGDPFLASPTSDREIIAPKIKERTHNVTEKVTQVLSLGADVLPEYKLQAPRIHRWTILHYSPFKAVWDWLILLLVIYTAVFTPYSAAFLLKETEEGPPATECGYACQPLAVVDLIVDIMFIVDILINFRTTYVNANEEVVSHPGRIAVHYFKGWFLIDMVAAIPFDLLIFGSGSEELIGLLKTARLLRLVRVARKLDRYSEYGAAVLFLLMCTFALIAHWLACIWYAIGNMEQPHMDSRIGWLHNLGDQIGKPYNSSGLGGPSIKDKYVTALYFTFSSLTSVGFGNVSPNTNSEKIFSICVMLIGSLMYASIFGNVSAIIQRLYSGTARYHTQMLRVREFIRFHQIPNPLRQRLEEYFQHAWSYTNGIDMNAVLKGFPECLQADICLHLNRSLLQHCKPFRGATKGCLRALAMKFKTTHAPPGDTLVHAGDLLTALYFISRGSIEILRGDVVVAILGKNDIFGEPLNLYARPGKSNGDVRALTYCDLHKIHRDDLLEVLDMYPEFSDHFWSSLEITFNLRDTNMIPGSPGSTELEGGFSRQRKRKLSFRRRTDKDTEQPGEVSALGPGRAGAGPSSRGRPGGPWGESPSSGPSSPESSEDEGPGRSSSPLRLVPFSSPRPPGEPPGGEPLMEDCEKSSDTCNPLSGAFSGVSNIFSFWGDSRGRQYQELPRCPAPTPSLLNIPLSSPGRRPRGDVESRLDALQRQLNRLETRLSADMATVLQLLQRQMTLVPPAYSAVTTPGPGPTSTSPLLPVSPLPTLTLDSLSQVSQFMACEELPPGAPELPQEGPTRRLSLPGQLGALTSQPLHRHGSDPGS

[4] = Cmax in nude mouse xenografted with tamoxifen-resistant human MCF7 cells at 100 mg/kg, po daily for 28 days measured on day 28 post last dose; type: ADME, organism-based; design: dose 100 mg/kg, route oral; details: in vivo
Summary of the method: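 Tamoxifen-resistant MCF-7 xenograft mice carrying subcutaneous 0.72 mg estradiol pellets. Plasma pharmacokinetics sampled on day 28 of the study, at take-down.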

[5] = target: T2, Progesterone receptor (Homo sapiens) (UniProt P06401); experiment: Antagonist activity at PR-B (unknown origin) by transcriptional reporter assay
T2 sequence (whole entry): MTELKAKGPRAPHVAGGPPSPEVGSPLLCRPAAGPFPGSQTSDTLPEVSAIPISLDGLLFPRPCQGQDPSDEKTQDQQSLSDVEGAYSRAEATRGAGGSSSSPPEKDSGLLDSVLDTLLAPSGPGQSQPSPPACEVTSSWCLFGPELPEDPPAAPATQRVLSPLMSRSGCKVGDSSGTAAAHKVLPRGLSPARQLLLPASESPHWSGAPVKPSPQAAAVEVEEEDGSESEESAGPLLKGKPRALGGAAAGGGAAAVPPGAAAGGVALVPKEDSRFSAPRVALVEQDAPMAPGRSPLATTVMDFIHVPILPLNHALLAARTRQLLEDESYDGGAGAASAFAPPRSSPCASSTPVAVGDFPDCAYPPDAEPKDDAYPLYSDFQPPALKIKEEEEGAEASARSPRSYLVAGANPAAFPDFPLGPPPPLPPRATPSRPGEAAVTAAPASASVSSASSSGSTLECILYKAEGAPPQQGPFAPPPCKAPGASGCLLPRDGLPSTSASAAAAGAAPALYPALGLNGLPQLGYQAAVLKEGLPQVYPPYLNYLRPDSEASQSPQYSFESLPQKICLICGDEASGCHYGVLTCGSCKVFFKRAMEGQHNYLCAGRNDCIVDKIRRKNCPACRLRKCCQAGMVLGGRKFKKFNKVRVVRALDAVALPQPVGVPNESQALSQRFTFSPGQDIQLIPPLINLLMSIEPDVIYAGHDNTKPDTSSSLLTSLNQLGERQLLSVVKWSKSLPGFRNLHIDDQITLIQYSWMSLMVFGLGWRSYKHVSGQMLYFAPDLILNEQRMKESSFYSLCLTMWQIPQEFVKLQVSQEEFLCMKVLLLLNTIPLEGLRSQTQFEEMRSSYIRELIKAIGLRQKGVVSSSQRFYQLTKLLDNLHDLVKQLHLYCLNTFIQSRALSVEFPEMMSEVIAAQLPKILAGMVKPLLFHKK

[6] = target: T3, Mineralocorticoid receptor (Homo sapiens) (UniProt P08235); experiment: Antagonist activity at MR (unknown origin) by transcriptional reporter assay
T3 sequence (whole entry): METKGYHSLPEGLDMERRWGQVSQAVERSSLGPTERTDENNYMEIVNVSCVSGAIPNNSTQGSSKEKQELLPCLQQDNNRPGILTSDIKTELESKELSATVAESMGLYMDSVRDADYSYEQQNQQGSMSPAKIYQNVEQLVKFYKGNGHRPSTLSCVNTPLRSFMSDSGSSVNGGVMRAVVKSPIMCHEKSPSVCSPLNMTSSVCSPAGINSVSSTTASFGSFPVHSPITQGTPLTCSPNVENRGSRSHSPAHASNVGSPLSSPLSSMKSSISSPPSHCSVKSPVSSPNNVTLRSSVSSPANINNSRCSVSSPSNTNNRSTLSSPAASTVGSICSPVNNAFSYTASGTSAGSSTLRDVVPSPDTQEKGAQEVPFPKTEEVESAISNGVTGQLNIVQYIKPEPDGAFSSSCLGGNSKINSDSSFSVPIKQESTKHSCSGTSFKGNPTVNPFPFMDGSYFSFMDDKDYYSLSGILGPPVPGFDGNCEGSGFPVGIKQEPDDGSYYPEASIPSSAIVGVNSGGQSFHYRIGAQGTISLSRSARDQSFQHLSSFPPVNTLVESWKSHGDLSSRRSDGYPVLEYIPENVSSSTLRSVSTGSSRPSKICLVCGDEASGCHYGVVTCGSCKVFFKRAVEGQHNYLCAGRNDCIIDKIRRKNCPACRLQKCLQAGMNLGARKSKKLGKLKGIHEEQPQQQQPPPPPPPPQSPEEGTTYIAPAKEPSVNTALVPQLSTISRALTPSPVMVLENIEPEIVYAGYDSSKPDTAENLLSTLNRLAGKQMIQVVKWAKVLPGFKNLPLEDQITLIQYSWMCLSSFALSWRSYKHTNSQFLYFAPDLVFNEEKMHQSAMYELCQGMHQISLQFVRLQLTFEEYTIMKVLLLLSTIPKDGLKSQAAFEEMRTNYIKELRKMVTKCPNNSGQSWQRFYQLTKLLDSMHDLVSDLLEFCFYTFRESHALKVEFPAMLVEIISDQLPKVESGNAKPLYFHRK

Mus musculus = experiment: In vivo induction of ERalpha degradation in tumor of nude mouse xenografted with tamoxifen-resistant human MCF7 cells at 100 mg/kg, po daily for 28 days measured on day 28 post last dose; type: functional, organism-based
Summary of the method: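 Tamoxifen-resistant MCF-7 tumours grown subcutaneously in mice, with estradiol supplied from subcutaneous 0.72 mg estradiol pellets.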

CC1=C(c2cccc(O)c2)[C@H](c2ccc(OCCN3CC(CF)C3)cc2)Oc2ccc(O)cc21
bioavailability [1]: 10%
Activity [2]: inactive
IC50 [3]: 4.6 µM
Cmax [4]: 950 ng/mL
inhibition [5]: inactive
inhibition [6]: inactive
Activity (Mus musculus): Active
